Compound activity (PubChem)
IEC-6 tox: IEC-6 cytotoxicity, counter-screen for KLF5 inhibitors. AID 1825. inhibition, % at 5 µM. luminescence viability. actives 0.78% (n = 290,000); in the data active means inhibition above about 22%;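 further: 0% = plate median of test compound wells and 100% = cytotoxic reference compound wells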
APP transl inh: APP translation inhibition. SH-SY5Y APP 5'UTR-luciferase reporter, luminescence. actives 0.82% (n = 190,000). inhibition, % at 2 µM;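 active means inhibition above a set limit, derived from the sample mean plus 3 SD, cut at about 45% in these data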
MT stabilize HCS: microtubule stabilization, imaging screen | % tubulin-high responders, % at 10 µM | actives 0.83% (n = 200,000) | HeLa tubulin immunostaining HCS, 24 h; share of cells brighter than vehicle mean+2SD;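 active means plate Z-score above 3 for both tubulin-high and condensed-nucleus cell shares, with cell loss under 80%, at 10 µM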;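 further: anti alpha tubulin signal scored within the nucleus-defined area of each cell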
BaF3 tox: parental Ba/F3 viability inhibition as JAK2V617F counter-screen | actives 1.1% (n = 220,000) | AID 1486 | CellTiter-Glo ATP luminescence | inhibition, % at 5.6 µM;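 active means inhibition above a per-campaign cutoff, the mean inhibition of all tested compounds plus 3 SD, cut at about 27% in these data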;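 further: 0% = DMSO wells and 100% = JAK Inhibitor I control wells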
b-catenin transl: alters nuclear translocation of beta-catenin in HeLa cells; nuclear translocation activity, % at 5 µM; actives 0.3% (n = 190,000); immunofluorescence imaging; AID 1665;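 active means nuclear translocation activity above 50% at 5 µM, with a well cell count of 50 or more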;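 further: per-cell ratio of nuclear to cytoplasmic median beta-catenin stain intensity; plate controls were DMSO negative control for no effect and GSK-3 inhibitor IX positive control for full effect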
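Signal – beta-catenin immunofluorescence imaging with DAPI · Test system – human HeLa cell line · Dosing – 5 µM primary single dose, 0.1% DMSO, 0.02–20 µM confirmation series · Measure – % activation, nuclear-to-cytoplasmic median beta-catenin signal ratio per cell · Incubation – 24 h compound exposure at 37°C, 5% CO2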
Ba/F3 V617F tox: lowers viability of Ba/F3 cells expressing EpoR and JAK2V617F | ATP luminescence | inhibition, % at 5.6 µM | actives 1.1% (n = 220,000);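 active means inhibition above the campaign mean plus 3 SD over all tested compounds, cut at about 24% in these data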;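 further: cytokine-independent growth of Ba/F3 cells driven by EpoR plus mutant JAK2; 0% = DMSO-treated cells and 100% = JAK inhibitor I control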
Active calls of the source: *; x = no result shown. The list is not random: actives were taken first. Their share in the collection is about 2.2%.

SMILES	IEC-6 tox	APP transl inh	MT stabilize HCS	BaF3 tox	b-catenin transl	Ba/F3 V617F tox
C/C(=N\NC(=O)c1cccc2ccccc12)c1ccccn1	16	x	x	x	x	x
COc1ccc(N(C(=O)c2ccccc2C)S(=O)(=O)c2cccs2)cc1	72*	93*	16*	74*	99*	68*
CC(=O)c1cccc(OCc2cc(C(=O)NCc3nc(C)c(C)s3)no2)c1	2	x	x	x	x	x
COc1cc2nc(=S)n3[nH]c(COc4ccccc4C)nc3c2cc1OC	-1	-2	4	5	-2	1
COC(=O)c1ccc(NC(=O)CSc2nnc(COc3ccc4c(c3)CCCC4)o2)cc1	-6	-3	3	96*	5	-3
Cc1cc(C)c2c(N)c3cccc(C)c3nc2n1	16	27	13*	19	-3	13
Cc1cc(Sc2nnc(/N=C/N(C)C)s2)c2ccccc2n1	11	x	x	73*	-4	90*
Cc1cc(C(=O)CSc2nc(N)cc(=O)[nH]2)c(C)n1-c1ccc(OC(F)F)cc1	-2	5	4	52*	-2	40*
ON/C=N/C(=S)Nc1ncc(C(F)(F)F)cc1Cl	3	2	3	62*	-6	56*
CCC1CCCCN1CC(=O)Nc1cc(C)nn1-c1nc(C)cc(C)n1 (centres undefined)	0	2	53*	4	1	-1
CCSc1nnc(NC(=O)c2cnccn2)s1	x	x	x	x	-5	x
CCOC(=O)c1[nH]c2c(c1C)C(=O)CC(c1ccc(OC)c(OC)c1)C2 (centres undefined)	3	44	4	2	-1	-2
O=[N+]([O-])c1cc(-c2ncccn2)cs1	-12	-4	2	5	x	-2
COc1ccc(-c2csc(NC(=S)NC(=O)/C=C/c3ccco3)n2)cc1Br	-4	x	x	3	-2	-1
Cc1nc(C(=O)NNC(=O)c2ccc(Cl)cc2)c(C(F)(F)F)o1	8	x	x	31*	-2	-4
Cc1cc(C)c(C(=O)Nc2ccc(Br)c(C(F)(F)F)c2)c(C)c1	-1	-6	3	4	x	-3
C/C(N)=C(/C#N)C(=O)COC(=O)CNS(=O)(=O)c1ccc2ccccc2c1	5	x	x	60*	-3	51*
CC(=O)c1ccc(NC(=O)c2cnsn2)cc1	-4	-90	2	4	0	1
COc1cc([N+](=O)[O-])ccc1NC(=O)NCCCN1CCCC1=O	10	x	x	x	x	x
COc1ccc(C=C2C(=O)c3ccccc3C2=O)cc1O	12	-9	5	3	-1	-1
Cc1ccccc1NC1=C/C(=N\S(=O)(=O)c2ccc(C(=O)O)cc2)c2ccccc2C1=O	16	x	x	x	x	x
Cc1ccc(CCC(=O)Nc2ncc(Cc3cccc(Cl)c3Cl)s2)o1	-2	96*	7	0	100*	0
COc1ccc(OC)c(C(=O)c2oc3ccccc3c2NC(C)=O)c1	-3	8	17*	7	-2	0
COC(=O)c1nnn(-c2nonc2N)c1CN1CCc2ccccc21	-1	8	36*	3	0	-2
Cc1cc(C(N)=O)nn1-c1c(Cl)cc(Cl)cc1Cl	2	x	x	2	-6	-2
SMILES	IEC-6 tox	APP transl inh	MT stabilize HCS	BaF3 tox	b-catenin transl	Ba/F3 V617F tox
Cc1cc(OCC(O)CNC(C)c2ccccc2)ccc1C(C)C (centres undefined)	1	x	x	x	x	x
CC(C)(C)c1ccc(S(=O)(=O)N2CC(C(=O)O)Oc3ccc(Cl)cc32)cc1 (centres undefined)	-11	x	x	x	x	x
CC(C)C(=O)NC(=S)/C=C1/N(C)c2ccccc2C1(C)C	-6	-2	2	57*	-4	30*
COc1ccccc1-c1nnc(NC(=O)Cc2ccccc2)o1	1	x	x	x	x	x
COc1ccc(-n2c(-c3ccc(Br)cc3)n[nH]c2=S)cc1	-3	x	x	x	x	x
CCCOc1ccc(/C=N/NC(=S)Nc2ccccc2[N+](=O)[O-])c(O)c1	-1	46*	5	4	-1	-3
CCCC(c1nnnn1CS(=O)(=O)c1ccc(C)cc1)N1CCN(C2CCCC2)CC1 (centres undefined)	1	x	x	x	x	x
COc1ccccc1-n1cnc2cc(NCc3ccccn3)ccc21	1	-45	30*	5	x	-3
Cc1ccc[n+](CC(=O)Nc2ccc(C)c(C)c2)c1	-3	x	x	x	x	x
CCOC(=O)C1CCN(C(=O)c2ccc(Cl)c(S(=O)(=O)N3CCCC3)c2)CC1	-4	x	x	x	x	x
CCOCCCNC(=O)c1cc2sc(Cl)cc2n1CC	-8	9	14*	0	x	-4
CCOC(=O)[C@@H]1[C@H]2COc3ccccc3[C@H]2N2C(=O)N(c3ccc(C(F)(F)F)cc3)C(=O)[C@]12C	-3	x	x	x	x	x
CCc1nnc(N/N=C/c2ccccc2F)n1N	102*	10	2	-1	3	9
CCc1ccc(/C=C/c2c[nH]c3ccccc23)[n+](CC)c1	-3	-1	1	79*	-2	94*
COc1ccc(C)cc1Nc1n[n+](-c2ccccc2)c(-c2ccc(N(C)C)cc2)s1	1	x	x	x	x	x
C=CCn1cccc(/C=C/C(=O)c2ccc(C(C)(C)C)cc2)c1=S	0	14	1	46*	3	10
CCN(CC)c1ccc(/C=N/n2nnnc2N)c(O)c1	-3	-13	24*	3	x	6
CC1(C)Cc2cccc(Oc3cc(NN4CCCCC4)c([N+](=O)[O-])cc3[N+](=O)[O-])c2O1	-3	x	x	x	x	x
COc1cc(C(=O)OCn2nnc3ccccc3c2=O)cc(OC)c1OC	-1	3	6	1	83*	-3
CN1c2ccccc2C(C)(C)C12C=Cc1cc(O)ccc1O2 (centres undefined)	11	4	13	63*	4	72*
CC1(C)COC(c2cc([N+](=O)[O-])ccc2Cl)=N1	1	-9	1	0	-6	-5
Cc1nc(C)c(-c2ccc(SCc3ccccc3F)nn2)s1	-7	x	x	x	x	x
Cc1nc(/N=C(\N)NC(=O)c2ccccc2)nc2ccccc12	4	-15	1	4	1	1
O=C(Cn1cc(C(=O)c2ccco2)c2ccccc21)NC1CC1	0	-1	1	4	1	1
C/C(=N\NC(=O)c1cccc(Br)c1)c1ccccn1	12	x	x	x	x	x
Cc1c(C(=O)N/N=C/C(C)C)[nH]c2c([N+](=O)[O-])cccc12	7	92*	6	3	0	-2
CSc1ccc(C2C(C(=O)c3ccco3)=C(O)C(=O)N2c2nnc(SC)s2)cc1 (centres undefined)	0	x	x	x	x	x
Cc1ccc(C(=O)Cc2cc3ccccc3oc2=O)c(C)c1	-8	x	x	x	x	x
